ChEMBL document CHEMBL1158617, “New estrogenic compounds isolated from Broussonetia kazinoki” (Bioorg Med Chem Lett, 2010)
Active and inactive are the calls of the source. The rule behind the calls is not given here.

Tests used:
Estrogen receptor [1] = biological target: T1, Estrogen receptor (Homo sapiens, UniProt P03372); assay: Displacement of [3H]17-beta-estradiol from human recombinant full length ERalpha
T1 sequence (P03372 whole entry): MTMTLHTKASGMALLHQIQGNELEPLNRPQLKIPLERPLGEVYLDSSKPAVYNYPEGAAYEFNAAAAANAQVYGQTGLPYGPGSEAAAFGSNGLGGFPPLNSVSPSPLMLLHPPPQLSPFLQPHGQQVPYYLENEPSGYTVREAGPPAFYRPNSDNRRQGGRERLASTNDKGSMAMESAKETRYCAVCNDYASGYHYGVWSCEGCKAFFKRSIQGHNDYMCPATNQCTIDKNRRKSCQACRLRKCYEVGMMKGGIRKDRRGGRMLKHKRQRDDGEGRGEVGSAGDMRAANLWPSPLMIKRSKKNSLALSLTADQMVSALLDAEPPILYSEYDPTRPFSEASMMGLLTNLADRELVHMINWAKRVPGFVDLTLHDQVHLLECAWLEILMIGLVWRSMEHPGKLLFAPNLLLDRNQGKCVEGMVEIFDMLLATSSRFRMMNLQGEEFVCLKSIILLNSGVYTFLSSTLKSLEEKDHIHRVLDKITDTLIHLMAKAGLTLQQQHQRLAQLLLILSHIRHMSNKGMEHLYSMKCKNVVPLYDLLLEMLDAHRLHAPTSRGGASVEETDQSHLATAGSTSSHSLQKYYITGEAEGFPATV
Outline: (§1)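 Competitive ligand-binding assay with recombinant human ER-α or ER-β. Test compounds displace the labelled estrogen ligand, and IC50 is derived from the displacement curves.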

MCF7 [2] = assay: Down-regulation of ERalpha mRNA expression in human MCF7 cells at 10 uM after 24 hrs by RT-PCR analysis; type: functional, cell-based
Outline: (§2)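 MCF-7 cells were treated 24 h with compounds at 10 µM. Steady-state mRNA levels were quantified by qPCR, with constitutive human β-actin mRNA as internal control, relative to untreated control.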

Estrogen receptor beta [3] = biological target: T2, Estrogen receptor beta (Homo sapiens, UniProt Q92731); assay: Displacement of [3H]17-beta-estradiol from human recombinant full length ERbeta relative to estradiol
T2 sequence (Q92731 whole entry): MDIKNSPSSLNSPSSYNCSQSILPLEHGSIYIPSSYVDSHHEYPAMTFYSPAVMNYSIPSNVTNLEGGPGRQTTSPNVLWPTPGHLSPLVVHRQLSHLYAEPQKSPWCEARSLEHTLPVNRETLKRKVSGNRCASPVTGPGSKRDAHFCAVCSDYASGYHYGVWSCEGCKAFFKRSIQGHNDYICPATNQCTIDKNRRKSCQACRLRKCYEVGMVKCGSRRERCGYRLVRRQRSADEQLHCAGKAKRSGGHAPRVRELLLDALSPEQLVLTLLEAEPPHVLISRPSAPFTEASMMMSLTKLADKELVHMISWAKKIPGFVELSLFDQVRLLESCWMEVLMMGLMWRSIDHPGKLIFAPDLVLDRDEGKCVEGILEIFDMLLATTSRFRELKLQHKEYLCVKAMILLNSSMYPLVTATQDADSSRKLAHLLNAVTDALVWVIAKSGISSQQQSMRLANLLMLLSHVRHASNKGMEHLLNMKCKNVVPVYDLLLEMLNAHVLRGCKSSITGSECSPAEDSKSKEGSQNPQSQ
Outline: (§3)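 Relative binding affinity is taken from the competitive binding IC50s against recombinant human ER-α or ER-β. RBA = 100 × IC50(E2)/IC50(compound).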

Homo sapiens = organism: Homo sapiens; assay: Selectivity ratio of IC50 for human recombinant full length ERbeta to IC50 for human recombinant full length ERalpha
Estrogen receptor beta [4] = biological target: T2, Estrogen receptor beta; assay: Displacement of [3H]17-beta-estradiol from human recombinant full length ERbeta; outline: as §1
MCF7 [5] = assay: Down-regulation of ERalpha mRNA expression in human MCF7 cells at 10 uM after 24 hrs by SDS PAGE and immunoblot analysis; type: functional, cell-based; conditions: in the assay text read “protein” for “mRNA”
Outline: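 MCF-7 cells were treated 24 h with 10 µM compounds, with 10 nM E2 as reference. Total protein extracts were run on SDS–PAGE and immunoblotted with anti-ER-α and anti-β-actin antibodies. ER-α protein was compared with control.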

MCF7 [6] = assay: Up-regulation of pS2 gene expression in human MCF7 cells at 10 uM after 24 hrs by RT-PCR analysis; type: functional, cell-based; outline: as §2
MCF7 [7] = assay: Up-regulation of progesterone receptor gene expression in human MCF7 cells at 10 uM after 24 hrs by RT-PCR analysis; type: functional, cell-based; outline: as §2
[8] = biological target: T3, Estrogen receptor (Homo sapiens) (UniProt P03372); assay: Displacement of [3H]17-beta-estradiol from human recombinant full length ERalpha relative to estradiol; outline: as §3
T3 sequence (whole entry): T1 sequence (P03372 whole entry)

Estrogen receptor [9] = biological target: T1, Estrogen receptor; assay: Transactivation of human recombinant ERalpha expressed in african green monkey CV1 cells co-expressing ERE-Luc after 24 hrs by luciferase reporter gene assay; type: cell-based, CV-1
Outline: (§4)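 CV-1 cells were transfected with an ERE-Luc reporter plus a hER-α or hER-β expression vector. Cells were incubated 24 h with compounds, then lysed, and luciferase expression was measured. Data are mean ± SD (n = 3), and EC50 comes from the dose-response.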

Estrogen receptor beta [10] = biological target: T2, Estrogen receptor beta; assay: Transactivation of human recombinant ERbeta expressed in african green monkey CV1 cells co-expressing ERE-Luc after 24 hrs by luciferase reporter gene assay; type: cell-based, CV-1; outline: as §4
[11] = biological target: T3, Estrogen receptor (Homo sapiens); assay: Transactivation of human recombinant ERalpha expressed in african green monkey CV1 cells co-expressing ERE-Luc after 24 hrs by luciferase reporter gene assay in presence of ER antagonist ICI 182780; type: functional, cell-based; conditions: CV-1

| SMILES | IC50 (Estrogen receptor [1]) | Activity (MCF7 [2]) | RBA (Estrogen receptor beta [3]) | Ratio IC50 (Homo sapiens) | IC50 (Estrogen receptor beta [4]) | Activity (MCF7 [5]) | Activity (MCF7 [6]) | Activity (MCF7 [7]) | RBA [8] | EC50 (Estrogen receptor [9]; cv-1) | EC50 (Estrogen receptor [9]; read-out: EC50) | EC50 (Estrogen receptor beta [10]; cv-1) | EC50 (Estrogen receptor beta [10]; read-out: EC50) | Activity [11] |
| --- | --- | --- | --- | --- | --- | --- | --- | --- | --- | --- | --- | --- | --- | --- |
| CC(C)=CCc1c([C@H]2CCc3ccc(O)cc3O2)cc(O)c(O)c1CC=C(C)C | 151 µM | Active | 0.007% | 1.75 | 96 µM | Active | Active | Active | 0.004% |  |  |  |  |  |
| CC(C)=CCc1c([C@H]2CCc3ccc(O)cc3O2)ccc(O)c1O [KAZINOL U] | 57.2 µM | Active | 0.017% | 1.7 | 41.7 µM | Active | Active | Active | 0.01% |  |  |  |  |  |
| COc1ccc(CCCc2ccc(O)cc2)c(O)c1 [BROUSSONIN A] | 8.1 µM | Active | 0.394% | 5.71 | 1.8 µM | Active | Active | Active | 0.069% | Dose-dependent effect | 1.59 µM | Dose-dependent effect | 0.53 µM | inactive |
| Oc1ccc([C@H]2CCc3ccc(O)cc3O2)cc1 [TUPICHINOL C] | 26.2 µM | Active | 0.048% | 2.29 | 14.7 µM | Active | Active | Active | 0.021% |  |  |  |  |  |
